Test results taken from ChEMBL document CHEMBL1155058, “N-Arylmethyl substituted iminoribitol derivatives as inhibitors of a purine specific nucleoside hydrolase” (Bioorg Med Chem, 2008).

Assay: Inhibition of Trypanosoma vivax IAG-NH expressed in Escherichia coli WK6 cells
How it was run: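 Recombinant N-terminal His6-tagged enzyme, purified by Ni-NTA affinity and Superdex-200 gel filtration, concentration per monomer from ε280 47752 M-1cm-1. […] Initial rates fitted to competitive inhibition equation.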

Question: For `N#Cc1cccc(CN2C[C@H](O)[C@H](O)[C@H]2CO)c1`, which Ki is on record?
Answer: 3800 nM

Question: With `OC[C@@H]1[C@@H](O)[C@@H](O)CN1Cc1ccccc1` as the compound, how does the Ki read?
Answer: 59000 nM

Question: Which Ki does the source give for `COc1ccc(CN2C[C@H](O)[C@H](O)[C@H]2CO)cn1` here?
Answer: 32000 nM

Question: Which Ki does the source give for `OC[C@@H]1[C@@H](O)[C@@H](O)CN1Cc1ccncc1` here?
Answer: 20000 nM

Question: For `OC[C@@H]1[C@@H](O)[C@@H](O)CN1Cc1ccnc2ccccc12`, which Ki is on record?
Answer: 29000 nM

Question: For `Cc1nc(-c2ccccc2)ncc1CN1C[C@H](O)[C@H](O)[C@H]1CO`, which Ki is on record?
Answer: 43000 nM

Question: For `OC[C@@H]1[C@@H](O)[C@@H](O)CN1Cc1ccc(I)cc1`, which Ki is on record?
Answer: 4300 nM

Question: For `OC[C@@H]1[C@@H](O)[C@@H](O)CN1Cc1ccc2ccccc2c1`, which Ki is on record?
Answer: 2000 nM

Question: With `O=[N+]([O-])c1ccc(CN2C[C@H](O)[C@H](O)[C@H]2CO)cc1` as the compound, how does the Ki read?
Answer: 7500 nM

Question: Which Ki does the source give for `OC[C@@H]1[C@@H](O)[C@@H](O)CN1Cc1ccc(-n2cccc2)cc1` here?
Answer: 1000 nM

Question: Which Ki does the source give for `OC[C@@H]1[C@@H](O)[C@@H](O)CN1Cc1ccc(-n2cccn2)cc1` here?
Answer: 1200 nM

Question: For `Cc1nn(-c2ccccc2)nc1CN1C[C@H](O)[C@H](O)[C@H]1CO`, which Ki is on record?
Answer: 63 nM

Question: For `O=[N+]([O-])c1cccc(CN2C[C@H](O)[C@H](O)[C@H]2CO)c1`, which Ki is on record?
Answer: 23000 nM

Question: For `OC[C@@H]1[C@@H](O)[C@@H](O)CN1Cc1ccc2ccccc2n1`, which Ki is on record?
Answer: 180 nM

Question: Which Ki does the source give for `OC[C@@H]1[C@@H](O)[C@@H](O)CN1Cc1cccc2cccnc12` here?
Answer: 10.8 nM

Question: Which Ki does the source give for `OC[C@@H]1[C@@H](O)[C@@H](O)CN1Cc1cccc(-n2cccc2)c1` here?
Answer: 3400 nM

Question: With `OC[C@@H]1[C@@H](O)[C@@H](O)CN1Cc1c[nH]c2c(O)ncnc12` as the compound, how does the Ki read?
Answer: 4.4 nM

Question: Which Ki does the source give for `Nc1ncnc2c(CN3C[C@H](O)[C@H](O)[C@H]3CO)c[nH]c12` here?
Answer: 4.1 nM

Question: For `OC[C@@H]1[C@@H](O)[C@@H](O)CN1Cc1ccc2cccnc2c1`, which Ki is on record?
Answer: 720 nM

Question: For `OC[C@@H]1[C@@H](O)[C@@H](O)CN1Cc1ccc2cccc(O)c2n1`, which Ki is on record?
Answer: 1000 nM

Question: Which Ki does the source give for `Cn1c(CN2C[C@H](O)[C@H](O)[C@H]2CO)nc2ccccc21` here?
Answer: 2100 nM

Question: With `OC[C@@H]1[C@@H](O)[C@@H](O)CN1Cc1nccc2ccccc12` as the compound, how does the Ki read?
Answer: 750 nM

Question: With `N#Cc1ccc(CN2C[C@H](O)[C@H](O)[C@H]2CO)cc1` as the compound, how does the Ki read?
Answer: 26000 nM

Question: With `OC[C@@H]1[C@@H](O)[C@@H](O)CN1Cc1ccc(-n2cncn2)cc1` as the compound, how does the Ki read?
Answer: 1200 nM

Question: With `Cn1nnc2cc(CN3C[C@H](O)[C@H](O)[C@H]3CO)ccc21` as the compound, how does the Ki read?
Answer: 720 nM

Question: For `OC[C@@H]1[C@@H](O)[C@@H](O)CN1Cc1c[nH]c2ccccc12`, which Ki is on record?
Answer: 12000 nM

Question: With `COc1cccc2c(CN3C[C@H](O)[C@H](O)[C@H]3CO)c[nH]c12` as the compound, how does the Ki read?
Answer: 2300 nM

Question: Which Ki does the source give for `OC[C@@H]1[C@@H](O)[C@@H](O)CN1Cc1cnc2ccccc2c1` here?
Answer: 20000 nM

Question: With `Nc1ncccc1CN1C[C@H](O)[C@H](O)[C@H]1CO` as the compound, how does the Ki read?
Answer: 120000 nM
